# V1aR counter: activates human V1a receptor in oxytocin agonist counter-screen; 320,000 tested, 0.25% active; AID 2797; CHO-V1R cells, Fluo-8 calcium fluorescence, agonist mode; 0% DMSO, 100% 3 nM vasopressin; activation, % at 3 µM;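 active means activation above the mean activation of all tested compounds plus 3 SD, per screening run, cut at about 20% in these data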;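 further: signal is peak over basal fluorescence ratio across a 100 second FLIPR read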
# Target sequence (P37288 whole entry, looked up): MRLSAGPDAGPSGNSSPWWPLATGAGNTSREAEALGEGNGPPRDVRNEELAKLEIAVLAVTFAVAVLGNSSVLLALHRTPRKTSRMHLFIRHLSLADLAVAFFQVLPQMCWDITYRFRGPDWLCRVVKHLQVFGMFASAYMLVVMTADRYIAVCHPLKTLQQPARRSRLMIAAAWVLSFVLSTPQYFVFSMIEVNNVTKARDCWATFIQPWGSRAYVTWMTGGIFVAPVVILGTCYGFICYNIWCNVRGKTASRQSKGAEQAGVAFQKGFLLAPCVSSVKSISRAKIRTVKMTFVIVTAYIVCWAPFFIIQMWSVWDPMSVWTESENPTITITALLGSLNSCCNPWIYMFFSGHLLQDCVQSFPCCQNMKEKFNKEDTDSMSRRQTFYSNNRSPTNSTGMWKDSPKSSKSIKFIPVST
# OXTR potentiator: human OXTR potentiation. AID 2445. P30559. 320,000 tested, 0.061% active. CHO-OTR cells, Fluo-8 calcium fluorescence, potentiator mode; 0% = oxytocin EC15, 100% = EC100. activation, % at 3 µM;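 active means activation above that plate's cutoff, the mean activation of tested compounds plus 3 SD, cut at about 6.6% in these data, passing the limit was not always enough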;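 further: 100% uses oxytocin at 75 nM as the full agonist control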
#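 Material: CHO-OTR cells, human receptor; compound dosing: single dose, 3.0 µM nominal final compound concentration; schedule: 6 min compound pre-incubation at room temperature, 100 s kinetic read; measured by: kinetic Fluo-8 calcium fluorescence; read-out basis: % activation vs EC15 and EC100 oxytocin; controls: EC15 oxytocin alone as 0%, 75 nM oxytocin as 100%; replicates: singlicate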
# TRPN1 ag: activates the zebrafish TRPN1 channel. AID 1424. 220,000 tested, 0.18% active. activation, % at 3 µM. HEK293 zebrafish TRPN1-YFP, Fluo-8 calcium fluorescence; 100% = response to 87 µM carbachol;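 active means activation above its plate's cutoff, the mean activation of test wells on that plate plus 3 SD, cut at about 19% in these data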;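 further: 0% = DMSO alone and 100% = 87 µM carbachol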
#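 Material: zebrafish TRPN1-YFP in HEK293 cells; Doses: single test compound dose, 3 µM nominal, 0.3% DMSO; Timing: dye loading 1 h at 37 °C, then 30 min room temperature; Technique: intracellular calcium fluorescence with Fluo-8; Benchmarks: high carbachol 87 µM, low DMSO alone.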
# OXTR agonist: activates the human oxytocin receptor; P30559; CHO-OTR cells, Fluo-8 calcium fluorescence; normalized: DMSO 0%, oxytocin 100%; AID 2435; activation, % at 3 µM; 320,000 tested, 0.32% active;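 active means activation above the mean of all tested compounds plus 3 SD, cutoff set per screening run, cut at about 20% in these data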;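 further: peak over basal fluorescence ratio from a 100 s FLIPR kinetic read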
# TRPML3 ag: human mucolipin-3 channel agonism; Q8TDD5; HEK293 TRPML3-YFP, Fluo-8 calcium fluorescence; 100% = the carbachol control signal; activation, % at 3 µM; 220,000 tested, 0.29% active;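 active means activation above its plate's cutoff, the mean activation of the plate's test wells plus 3 SD, cut at about 12% in these data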;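 further: 0% = DMSO only wells and 100% = carbachol wells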
#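 Test system: HEK293 cells stably carrying human TRPML3-YFP; Doses: single dose, 3 µM final nominal compound, 0.3% DMSO final; Schedule: dye loading 1 h 37 °C then 30 min ambient, 125 s read; Technique: Fluo-8 calcium fluorescence; Benchmarks: high control carbachol 87 µM, low control DMSO.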
# TRPN1 counter: activates zebrafish TRPN1, counter-screen for TRPML3 agonists; shares compounds with TRPML3 ag; HEK293 zebrafish TRPN1-YFP, Fluo-8 calcium fluorescence; scaled: carbachol wells 100%, DMSO wells 0%; activation, % at 3 µM; 310 tested, 10% active; AID 1525;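 active means mean activation over replicates above a set limit taken from the earlier TRPN1 channel primary screen, cut at about 19% in these data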;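 further: 100% = carbachol and 0% = 0.3% DMSO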
# TRPML3 ag conf: confirmation of human TRPML3 channel agonists; shares compounds with TRPML3 ag; 310 tested, 80% active; HEK293 TRPML3-YFP, Fluo-8 calcium fluorescence; 100% set by carbachol, 0% by DMSO; AID 1526; activation, % at 3 µM;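 active means activation above a set limit derived from the earlier primary screen, cut at about 12% in these data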
# * hit, by the source's call; nt = not tested or not shown. Only some compounds are listed: those with a hit (about 0.55% of all), similar ones and a draw of the others.
SMILES,V1aR counter,OXTR potentiator,TRPN1 ag,OXTR agonist,TRPML3 ag,TRPN1 counter,TRPML3 ag conf
CC(NC(=S)Nc1cccc(C(F)(F)F)c1)C(C)(C)C (stereo unspecified),6.5,-12.3,13.3,8.3,12.0*,14.9,7.0
O=C(O)/C=C/c1ccc([N+](=O)[O-])o1,4.2,-3.8,4.2,1.9,1.9,nt,nt
Cc1ccc(NS(=O)(=O)c2ccc(C(=O)N3CCCCCCC3)cc2)cc1,15.2,-14.2,nt,8.1,nt,nt,nt
Cc1cc(C)c(S(=O)(=O)c2c(C)cccc2C)c(OCC(C)C)n1,-0.5,-7.4,0.4,-1.3,12.1*,0.1,43.0*
CN(C)NC(=S)Nc1cccc(C(F)(F)F)c1,0.4,3.7,-0.4,-0.7,0.2,nt,nt
CN(CCOc1ccccc1)c1ccc(S(=O)(=O)N2CCCCC2)cn1,-1.5,-8.0,0.1,-2.1,26.3*,-0.1,51.6*
O=C(Cn1cccn1)N1CCCC(N2CCN(Cc3ccc4c(c3)OCO4)CC2)C1 (stereo unspecified),0.2,-6.2,nt,0.2,nt,nt,nt
Cc1ccc(S(=O)(=O)N2CCOC2CNC(=O)C(=O)NCc2ccncc2)cc1 (stereo unspecified),1.1,-3.4,0.0,0.8,-0.1,nt,nt
COCc1nnc(SCC(=O)Nc2cccc(Cl)c2C)n1-c1ccccc1,0.3,-7.0,-1.0,1.5,0.2,nt,nt
CCn1c(=O)cc(OCC(=O)Nc2ccc(OC)c(OC)c2)c2ccccc21,0.5,-5.6,4.3,0.2,22.8*,7.0,23.1*
O=S(=O)(NC1CCCCC1N1CCN(c2ccccc2F)CC1)c1ccc(Cl)cc1 (stereo unspecified),0.0,-11.3,nt,-1.4,nt,nt,nt
CCCC(=O)Oc1c(S(=O)(=O)c2ccc(C)cc2)c(C)nn1C(C)(C)C,-0.5,1.5,-0.2,0.1,25.7*,5.7,84.5*
OCc1cn(-c2ccccc2)nc1-c1ccc(-c2nn(-c3ccccc3)cc2CO)cc1,5.2,-9.7,0.1,0.7,0.7,nt,nt
COc1c(S(=O)(=O)N2CCCC2)ccc(Cl)c1Cl,-0.3,-7.4,0.4,-1.2,11.5*,-0.5,7.5
CCC(=O)Nc1cccc(NC(=S)NC(=O)Cc2ccccc2)c1,3.9,-12.8,0.4,2.0,-0.1,nt,nt
Cc1ccc(Cl)cc1N1CCN(S(=O)(=O)N2CCCCC2)CC1,0.3,-12.8,-0.7,-2.3,29.5*,-1.8,111.5*
O=C(Cn1cc([N+](=O)[O-])nc1[N+](=O)[O-])N1CCN(c2ccccc2)CC1,1.3,1.0,2.2,1.0,0.9,nt,nt
COc1cccc(C(=O)NCC(c2cccs2)N2CCOCC2)c1 (stereo unspecified),0.0,-5.4,nt,-0.6,nt,nt,nt
COc1ccc(C(=O)Nc2ccc(S(=O)(=O)N3CCCCC3C)cc2)c(OC)c1OC (stereo unspecified),3.3,-6.4,1.3,3.4,70.0*,0.7,83.3*
COc1cc(C)nc(N(C)S(=O)(=O)c2ccccc2Cl)n1,1.0,-0.7,2.9,0.4,28.0*,4.5,66.6*
Cc1ccc(Cl)cc1N1CCN(S(C)(=O)=O)CC1,1.8,-0.9,-1.3,0.4,0.0,nt,nt
C=CCn1c(SCCC)nc(O)cc1=O,69.7*,-11.6,1.3,47.6*,27.7*,1.5,0.0
COCCSc1nnc(NC(=O)c2ccc(OC)c([N+](=O)[O-])c2)s1,0.4,6.1,0.4,1.1,0.9,nt,nt
COc1ccc(-c2c(-c3ccsc3)oc3ccc(N4CCOCC4)cc23)cc1,0.1,-5.8,nt,-0.4,nt,nt,nt
CCOc1ccc(S(=O)(=O)Nc2ccc(C(=O)N3CCCC3)cc2)cc1,3.2,-9.2,nt,3.6,nt,nt,nt
SMILES,V1aR counter,OXTR potentiator,TRPN1 ag,OXTR agonist,TRPML3 ag,TRPN1 counter,TRPML3 ag conf
Cc1onc(-c2ccccc2Cl)c1C(=O)N[C@@H](C)c1ccccc1,-0.2,0.6,nt,-3.1,nt,nt,nt
CC(C)=C1C2CCC1C(C(=O)NCc1ccccc1)C2C(=O)O (stereo unspecified),-1.1,-11.6,1.2,0.1,18.0*,-0.3,3.5
CCOc1ccccc1NC(=O)C1CCN(c2ccc(S(=O)(=O)N3CCCC3)cc2)CC1,0.4,-5.6,0.5,0.2,20.3*,1.4,20.2*
C[C@@H]1CN([C@H](C)CO)C(=O)c2cc(NS(=O)(=O)c3cn(C)cn3)ccc2O[C@H]1CN(C)C(=O)Nc1ccccc1,0.9,-4.2,nt,1.8,nt,nt,nt
Cc1ccc(S(=O)(=O)N(CC(=O)N2CCCCC2)c2cccc(C)c2)cc1,-1.2,-7.6,0.5,-1.0,126.9*,2.2,138.5*
Oc1ccc(O)c2c1C1c3ccccc3C2c2ccccc21,1.7,-13.5,nt,5.3,nt,nt,nt
COc1ccc(S(=O)(=O)Nc2ccc(C)cc2)cc1N(C)S(=O)(=O)c1ccc(Cl)cc1,-0.1,-4.2,1.2,-1.4,61.0*,-1.4,32.3*
O=S(=O)(NC1CCCCC1N1CCOCC1)c1ccc(Cl)cc1 (stereo unspecified),0.8,-0.9,0.4,-0.5,129.1*,4.7,150.7*
CCOc1ccc(NS(=O)(=O)c2ccc(C(=O)N3CCCCCC3)cc2)cc1,16.8,-24.4,nt,15.1,nt,nt,nt
CC1=CC(=O)C(C(C)C)=C/C1=N/OS(=O)(=O)c1ccccc1,11.5,-18.1,16.4,5.4,19.4*,14.2,22.7*
CC(C)NC(=O)N(C)C[C@H]1Oc2ccc(NC(=O)CCN3CCOCC3)cc2C(=O)N([C@H](C)CO)C[C@@H]1C,0.8,11.9,nt,1.2,nt,nt,nt
COC(=O)CN(c1cc(Cl)ccc1OC)S(=O)(=O)c1ccc(C)cc1,-1.1,-3.0,-1.6,-0.6,69.9*,-1.1,60.8*
CCN(C(=O)c1cnc(OC)cc1C(F)(F)F)c1ccc(Cl)cc1Cl,-1.2,-12.8,0.9,-4.4,39.3*,17.9,47.0*
O=S(=O)(Nc1ccccc1N1CCCCC1)c1ccc(F)cc1,-1.0,2.0,-2.9,-3.5,31.2*,-2.3,77.5*
CSc1nc2ccccc2nc1N(C)S(=O)(=O)c1ccc(C)cc1,0.0,-5.9,-2.9,-0.8,21.0*,-0.4,25.9*
COc1ccc(S(=O)(=O)N2CCCC2)c(Cl)c1Cl,0.4,2.6,-0.6,-1.4,11.5*,0.2,4.3
O=C(NC(Nc1nc2ccc([N+](=O)[O-])cc2s1)(C(F)(F)F)C(F)(F)F)c1cccnc1,14.1,-11.9,18.1,17.3,10.2,nt,nt
C#CCOc1nc(C)cc(C)c1S(=O)(=O)c1ccccc1C,-1.2,5.9,-3.2,-1.3,40.6*,-2.9,61.3*
COc1ccc(S(=O)(=O)N(CC(=O)N2CCOCC2)c2cc(Cl)ccc2OC)cc1OC,1.5,-7.6,2.6,0.0,45.2*,2.2,42.1*
CCN(C(=O)CN1CCCC(C)C1)c1c(N)n(Cc2ccccc2)c(=O)[nH]c1=O (stereo unspecified),1.2,1.6,nt,1.2,nt,nt,nt

# Screens from PubChem.
